# Assay results from publication PMC2704382 (Cell, 2009).
# Legend:
# AHPs = experiment: AHP cell proliferation assay; format: cell-based; details: 200 ng/ml in culture medium; cell numbers counted for 2 days; n=3
# Summary of the method: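 Adult hippocampal progenitors transduced 2 days with GFP-expressing lentivirus (control, DISC1 shRNA or WT-hDISC1), then FACS-sorted on GFP. 2×10^4 cells seeded per well in medium with recombinant Wnt3a (200 ng/ml) or vehicle. Cells counted each day for 2 days; n=3.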
# GSK3β [1] = experiment: In vitro GSK3β kinase assay; format: biochemical; details: 2 µM protein
# GSK3β [2] = format: binding; details: GST-tagged DISC1 fragments, purified His-tagged GSK3β, in vitro
Inhibition of GSK3β autophosphorylation (GSK3β [1]),Molecule,Proliferation of AHPs (AHPs),Interaction with GSK3β (GSK3β [2])
–,"Wnt3a: recombinant Wnt3a protein (protein, UniProt P56704 19-352, looked up) Protein Wnt-3a: SYPIWWSLAVGPQYSSLGSQPILCASIPGLVPKQLRFCRNYVEIMPSVAEGIKIGIQECQHQFRGRRWNCTTVHDSLAIFGPVLDKATRESAFVHAIASAGVAFAVTRSCAEGTAAICGCSSRHQGSPGKGWKWGGCSEDIEFGGMVSREFADARENRPDARSAMNRHNNEAGRQAIASHMHLKCKCHGLSGSCEVKTCWWSQPDFRAIGDFLKDKYDSASEMVVEKHRESRGWVETLRPRYTYFKVPTERDLVYYEASPNFCEPNPETGSFGTRDRTCNVSSHGIDGCDLLCCGRGHNARAERRREKCRCVFHWCCYVSCQECTRVYDVHTCK",significantly stimulated,–
started to inhibit,"DISC1 221–355: GST-tagged DISC1 protein fragment spanning 221–355 (protein, UniProt Q9NRI5 221-355, looked up, fragment, GST tag) GERGEAEGCPPSREAESHCQSPQEMGAKAASLDGPHEDPRCLSRPFSLLATRVSADLAQAARNSSRPERDMHSLPDMDPGSSSSLDPSLAGCGGDGSSGSGDAHSWDTLLRKWEPVLRDCLLRNRRQMEVISLRL",–,–
started to inhibit,"DISC1 356–595: GST-tagged DISC1 protein fragment spanning residues 356–595 (protein, left off: GST, end not stated, kept) LKLQKCQEKVVEDGDYDTAETLRQRLEELEQEKGRLSWALPSQQPALRSFLGYLAAQIQVALHGATQRAGSDDPEAPLEGQLRTTAQDSLPASITRRDWLIREKQRLQKEIEALQARMSALEAKEKRLSQELEEQEVLLRWPGCDLMALVAQMSPGQLQEVSKALGETLTSANQAPFQVEPPETLRSLRERTKSLNLAVRELTAQVCSGEKLCSSLRRRLSDLDTRLPALLEAKMLALSG",–,strong interactions
